Nine compounds from ChEMBL document CHEMBL2380290, “Neonicotinic analogues: selective antagonists for α4β2 nicotinic acetylcholine receptors” (Bioorg Med Chem, 2013) can be followed below.

The structures appear in SMILES notation. Calls of active or inactive are those of the source. No cut-off for these calls is given here.

Assay [1] concerns the target T1, Neuronal acetylcholine receptor subunit alpha-7 (Homo sapiens, UniProt P36544). In words: Displacement of [125I]alpha-bungarotoxin from human alpha7 nAChR overexpressed in human SH-SY5Y cells after 120 mins by liquid scintillation spectrometric analysis. The assay is classed as cell-based. A general note: Loss of bound radioactivity is the signal in a displacement assay; it reports binding, not function.

For assay [2], the target named is Nicotinic acetylcholine receptor alpha4/beta2/alpha5 (Homo sapiens, UniProt P17787+P30532+P43681). The assay can be described thus: Antagonist activity at (alpha4beta2)2alpha5 nAChR (unknown origin) expressed in Xenopus oocytes assessed as inhibition of acetylcholine-induced current after 2 mins by two-electrode voltage clamp assay. In kind it is cell-based, Oocyte. Background: In two-electrode clamp one electrode senses voltage and the other passes current.

For assay [3], the target named is T2, Neuronal acetylcholine receptor; alpha4/beta2 (Homo sapiens, UniProt P17787+P43681). The assay can be described thus: Antagonist activity at (alpha4beta2)2alpha4 nAChR (unknown origin) expressed in Xenopus oocytes assessed as inhibition of acetylcholine-induced current after 2 mins by two-electrode voltage clamp assay. The assay is classed as cell-based, Oocyte.

Assay [4] addresses T2, Neuronal acetylcholine receptor; alpha4/beta2. In words: Displacement of [3H]cytisine from human alpha4beta2 nAChR overexpressed in human SHEP cells after 75 mins by liquid scintillation spectrometric analysis. The assay is classed as cell-based. The essentials: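 SH-EP1-hα4β2 membrane homogenates (30–50 µg protein) were incubated with 1 nM [3H]cytisine for 75 min at 4 °C in Tris binding saline, pH 7.0. Filtration on PEI-soaked GF/C filters, scintillation counting. Four experiments in triplicate.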

Assay [5] shares this target. In words: Antagonist activity at (alpha4beta2)2beta2 nAChR (unknown origin) expressed in Xenopus oocytes assessed as inhibition of acetylcholine-induced current after 2 mins by two-electrode voltage clamp assay. In kind it is cell-based, Oocyte.
Assay [6] addresses T1, Neuronal acetylcholine receptor subunit alpha-7. The assay can be described thus: Displacement of [125I]alpha-bungarotoxin from human alpha7 nAChR overexpressed in human SH-SY5Y cells at 1 mM after 120 mins by liquid scintillation spectrometric analysis. In kind it is cell-based. An outline of the steps:
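Membranes from SH-SY5Y-hα7 cells (30–50 µg protein) were incubated with 1 nM [125I]α-BgTx in Tris binding saline, pH 7.0, for 120 min at 25 °C. […] GF/C filtration, top test concentration 1 mM. […] Four experiments, triplicate.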

T2 sequence (P17787 whole entry): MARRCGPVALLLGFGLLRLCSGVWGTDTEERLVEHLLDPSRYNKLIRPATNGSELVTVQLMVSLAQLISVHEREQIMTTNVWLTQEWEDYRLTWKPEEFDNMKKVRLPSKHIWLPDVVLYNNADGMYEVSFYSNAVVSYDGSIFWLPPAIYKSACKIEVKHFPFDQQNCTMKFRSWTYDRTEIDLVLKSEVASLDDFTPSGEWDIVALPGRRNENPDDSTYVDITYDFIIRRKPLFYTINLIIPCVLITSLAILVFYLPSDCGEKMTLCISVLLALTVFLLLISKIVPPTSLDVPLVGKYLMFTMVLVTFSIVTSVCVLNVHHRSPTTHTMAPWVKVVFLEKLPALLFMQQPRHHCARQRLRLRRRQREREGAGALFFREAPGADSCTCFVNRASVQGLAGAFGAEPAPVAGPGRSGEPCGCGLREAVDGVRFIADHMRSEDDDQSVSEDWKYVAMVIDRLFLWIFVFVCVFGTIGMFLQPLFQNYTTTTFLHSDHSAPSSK
T2 sequence (P43681 whole entry): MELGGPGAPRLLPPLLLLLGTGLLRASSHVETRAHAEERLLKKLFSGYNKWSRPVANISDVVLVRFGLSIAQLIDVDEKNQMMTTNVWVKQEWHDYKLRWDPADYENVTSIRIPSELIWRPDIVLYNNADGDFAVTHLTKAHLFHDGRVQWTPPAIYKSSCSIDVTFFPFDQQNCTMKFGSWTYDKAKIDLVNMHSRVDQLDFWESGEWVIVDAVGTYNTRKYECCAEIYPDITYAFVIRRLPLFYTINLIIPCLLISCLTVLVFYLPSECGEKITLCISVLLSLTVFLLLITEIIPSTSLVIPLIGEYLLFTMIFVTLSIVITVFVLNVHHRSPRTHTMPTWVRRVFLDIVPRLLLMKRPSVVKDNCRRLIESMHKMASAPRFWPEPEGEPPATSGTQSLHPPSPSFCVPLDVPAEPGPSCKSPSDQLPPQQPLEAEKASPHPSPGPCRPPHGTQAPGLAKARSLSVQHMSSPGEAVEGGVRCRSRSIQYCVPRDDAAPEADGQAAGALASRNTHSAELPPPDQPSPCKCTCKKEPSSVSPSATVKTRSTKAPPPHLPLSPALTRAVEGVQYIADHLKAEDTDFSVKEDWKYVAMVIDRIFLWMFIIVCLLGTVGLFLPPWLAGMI
Sequence of Nicotinic acetylcholine receptor alpha4/beta2/alpha5 (P17787 whole entry): as the sequence (P17787 whole entry) above
Sequence of Nicotinic acetylcholine receptor alpha4/beta2/alpha5 (P43681 whole entry): as the sequence (P43681 whole entry) above
Sequence of Nicotinic acetylcholine receptor alpha4/beta2/alpha5 (P30532 whole entry): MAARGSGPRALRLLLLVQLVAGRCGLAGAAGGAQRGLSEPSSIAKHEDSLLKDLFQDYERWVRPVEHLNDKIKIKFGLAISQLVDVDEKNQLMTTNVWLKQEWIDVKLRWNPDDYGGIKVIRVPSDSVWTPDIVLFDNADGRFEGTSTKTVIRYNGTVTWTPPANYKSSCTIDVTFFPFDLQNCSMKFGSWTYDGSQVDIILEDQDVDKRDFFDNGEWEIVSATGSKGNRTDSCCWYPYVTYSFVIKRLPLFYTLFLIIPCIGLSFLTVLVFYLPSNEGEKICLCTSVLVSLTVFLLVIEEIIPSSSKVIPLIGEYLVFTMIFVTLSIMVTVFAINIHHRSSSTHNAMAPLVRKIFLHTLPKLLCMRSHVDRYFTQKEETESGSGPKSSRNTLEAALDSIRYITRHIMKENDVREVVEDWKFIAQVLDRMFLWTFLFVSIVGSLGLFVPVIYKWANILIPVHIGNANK
T1 sequence (P36544 whole entry): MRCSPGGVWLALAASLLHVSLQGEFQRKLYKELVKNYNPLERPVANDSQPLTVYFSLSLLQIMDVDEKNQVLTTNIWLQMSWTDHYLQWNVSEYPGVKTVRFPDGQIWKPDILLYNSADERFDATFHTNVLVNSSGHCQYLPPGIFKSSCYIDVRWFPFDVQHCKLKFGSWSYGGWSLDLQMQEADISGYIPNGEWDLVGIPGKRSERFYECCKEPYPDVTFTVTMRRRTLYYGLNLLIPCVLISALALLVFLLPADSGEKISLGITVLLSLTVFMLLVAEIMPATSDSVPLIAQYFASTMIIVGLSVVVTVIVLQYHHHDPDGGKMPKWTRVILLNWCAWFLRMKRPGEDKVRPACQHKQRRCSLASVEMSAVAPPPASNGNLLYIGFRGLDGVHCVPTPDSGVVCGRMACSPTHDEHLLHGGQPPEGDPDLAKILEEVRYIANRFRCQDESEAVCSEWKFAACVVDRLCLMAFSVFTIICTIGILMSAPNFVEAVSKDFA

As for `CN1CCC[C@H]1COC(=O)c1cccc(N)c1`, the inhibition entry in assay [1] and in assay [4] was “Dose-dependent effect” in each case. In addition, the IC50 (as a rule, the concentration needed to halve the response being measured) came to 480 µM in assay [2], 1.02 µM in assay [3], 0.0284 µM in assay [4] and 4.3 µM in assay [5]. Affinity in assay [4] was put at a Ki of 0.0081 µM. Further, the inhibition result in assay [6] is “inactive”.

`CN1CCC[C@H]1COC(=O)c1ccc(Cl)cc1`: the IC50 was 8.9 µM in assay [1]; 6 µM in assay [2]; 95 µM in assay [3]; 0.0394 µM in assay [4]; 3.6 µM in assay [5]. Also, the results for the Ki in assay [1] and in assay [4] were 4.5 µM and 0.0112 µM, respectively. For the same compound, the inhibition entry in assay [1] and in assay [4] was “Dose-dependent effect” in each case.

In the case of `CN1CCC[C@H]1COC(=O)c1cccc([N+](=O)[O-])c1`, the IC50 in assay [1] stood at 464 µM; in assay [4], 1.61 µM. In addition, the Ki (commonly a dissociation constant, usually derived from enzyme kinetics or from competition with a known ligand) in assay [1] was 232 µM; in assay [4], 0.46 µM.

In assay [1], `CN1CCC[C@H]1COC(=O)c1ccc(OCc2ccccc2)nc1` displayed an IC50 of 59.1 µM and an inhibition constant (Ki) of 29.5 µM. In assay [4], the concentration for half-maximal inhibition (IC50) came out at 0.166 µM and the Ki was 0.0455 µM.

With `CN1CCC[C@H]1COC(=O)c1ccccc1`, the IC50 in assay [1] was determined as 13.4 µM; in assay [2], 52.3 µM; in assay [3], 313 µM; in assay [4], 0.0819 µM; in assay [5] it was 2.5 µM. Also, the Ki amounted to 6.7 µM in assay [1] and 0.0234 µM in assay [4]. Besides, the inhibition result in assay [1] and in assay [4] was “Dose-dependent effect” in each case.

For `CN1CCC[C@H]1COC(=O)c1ccc(Cl)nc1`, in assay [1], the IC50 was determined as 58.5 µM, the Ki stood at 29.3 µM and the inhibition result is “Dose-dependent effect”. Further, in assay [4], the IC50 was determined as 0.528 µM, the Ki amounted to 0.151 µM and the inhibition result is “Dose-dependent effect”.

Take `CN1CCC[C@H]1COC(=O)c1ccc(Br)cc1`: in assay [1], the IC50 was determined as 21.1 µM, the Ki worked out at 10.5 µM and the inhibition entry is “Dose-dependent effect”. Besides, in assay [4], the IC50 came to 0.0784 µM, the affinity corresponds to a Ki of 0.0224 µM and the inhibition result was “Dose-dependent effect”.

With `CN1CCC[C@H]1COC(=O)c1cnc2ccccc2c1`, in assay [1], the IC50 amounted to 97.3 µM, the Ki is 48.7 µM and the inhibition result was “Dose-dependent effect”. Also, in assay [4], the IC50 came to 0.759 µM, the Ki is 0.217 µM and the inhibition result was “Dose-dependent effect”.

As for `CN1CCC[C@H]1COC(=O)c1ccc(OCc2ccccc2)cc1`, the IC50 in assay [1] is 2.3 µM; in assay [2], 17.8 µM; in assay [3], 3.6 µM; in assay [4] it was 0.0042 µM; in assay [5], 25.8 µM. Also, the Ki in assay [1] came out at 1.1 µM; in assay [4] it was 0.0012 µM. In addition, the inhibition result in assay [1] and in assay [4] was “Dose-dependent effect” throughout.
